The source made the active and inactive calls. No cut-off for these calls is given here.
How the values were obtained:
RAW264.7 = assay: Activation of RXR/LXR heterodimer in mouse RAW264.7 cells assessed as increase in ABCA1 protein level at 10 uM after 24 hrs by Western blotting analysis; type: cell-based
[1] = target: T1, Retinoic acid receptor RXR-alpha (Homo sapiens) (UniProt P19793); assay: Binding affinity to RXRalpha (unknown origin) by receptor-SRC1 cofactor complex formation assay
T1 sequence (whole entry): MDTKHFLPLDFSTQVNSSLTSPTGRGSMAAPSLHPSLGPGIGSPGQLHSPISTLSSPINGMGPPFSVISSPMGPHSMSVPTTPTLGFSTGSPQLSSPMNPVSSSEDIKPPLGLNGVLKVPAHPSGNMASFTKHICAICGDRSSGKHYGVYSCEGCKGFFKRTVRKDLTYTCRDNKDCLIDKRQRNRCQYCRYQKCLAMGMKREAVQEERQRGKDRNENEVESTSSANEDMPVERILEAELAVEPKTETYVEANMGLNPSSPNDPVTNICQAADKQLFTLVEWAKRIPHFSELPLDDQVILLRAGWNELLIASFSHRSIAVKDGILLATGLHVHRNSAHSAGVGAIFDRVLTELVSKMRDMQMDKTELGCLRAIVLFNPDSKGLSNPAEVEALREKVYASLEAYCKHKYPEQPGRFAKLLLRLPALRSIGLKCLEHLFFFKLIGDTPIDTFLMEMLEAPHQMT
Summary of the method: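 Ligand-dependent binding of RXR isotype to coactivator SRC-1 in an NR cofactor kit, detected with HRP-conjugated anti-RXR antibody at OD450. The full agonist CD3254 defined 100% and vehicle 0%. Efficacy was taken as maximum B/Bmax% and potency as EC50.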

With `CC(C)=CCc1cc([C@@H]2CC(=O)c3ccc(O)c(CC=C(C)C)c3O2)cc2c1OC(C(C)(C)O)C2` (some centres not stated) the Activity (RAW264.7) was “Active” and the Activity [1] was “inactive”.
